Data reported in publication PMC2775513 (Neuroscience, 2009).
Each block holds one substance with its values, some of them ahead of it.

What was measured:
[1] = tested on: cultured rat hypothalamic neurons; assay: Cytosolic Ca2+ measurement; assay type: cell-based; details: for neurons responding with fast calcium transient followed by oscillations / mean amplitude of the first spike, fast calcium transient followed by oscillations: INSL7 n=8/158, C-INSL7 n=11/276
Method in brief: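 Hypothalamic neurons from 1–3-day-old rats were papain-dissociated and cultured 5 days in Neurobasal-A/10% FCS with 1 μM cytosine arabinoside, then serum-free for 12 hr. Cells were loaded with 5 μM fura-2 AM (45 min, room temperature, dark), de-esterified 45 min, then superfused with HBSS at 1 ml/min. Peptide was applied at 10–1000 nM. 340/380 ratio (emission 510 nm, 0.3 Hz) was converted to [Ca2+]i.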

[2] = tested on: cultured rat hypothalamic neurons; assay: Cytosolic Ca2+ measurement; assay type: cell-based; details: for mean amplitude of the first spike of [Ca2+]i oscillations, Ca2+-free / rapid and transitory increase in [Ca2+]i (single spike, no plateau), Ca2+-free: Ca2+-free HBSS with 2.5 mM EGTA; for mean amplitude of the first spike of [Ca2+]i oscillations, Ca2+-free: INSL7 n=5/76, C-INSL7 n=7; for rapid and transitory increase in [Ca2+]i (single spike, no plateau), Ca2+-free: INSL7 n=11/76, C-INSL7 n=15
Method in brief: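 Cultured neonatal rat hypothalamic neurons (5 days, serum withdrawn 12 hr before) were loaded with 5 μM fura-2 AM for 45 min at room temperature and de-esterified 45 min. They were superfused with Ca2+-free HBSS containing 2.5 mM EGTA, and 100 nM peptide was applied. [Ca2+]i was derived from the 340/380 excitation ratio (emission 510 nm, 0.3 Hz). Responding cells were counted against cells tested.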

[3] = tested on: cultured rat hypothalamic neurons; assay: Membrane potential, optical imaging using DiSBAC4; assay type: cell-based; details: 100 nM, DiSBAC4(3); for mean amplitude of membrane depolarization / mean amplitude of membrane hyperpolarization: resting potential −53 ± 2.1 mV; for mean amplitude of membrane depolarization: C-INSL7 n=7/153, INSL7 n=4; for mean amplitude of membrane hyperpolarization: C-INSL7 n=15/153, INSL7 n=6
Method in brief: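 Cultured neonatal rat hypothalamic neurons were loaded 30 min with DiSBAC4(3) in HBSS and superfused with 100 nM peptide. Fluorescence (excitation 480, emission 540 nm) was recorded at 10 points/min, background-subtracted. Calibration used 1 μM gramicidin in Na+-free solution with 17, 25 or 80 mM K+ (potentials by Nernst equation): a 1.092 fluorescence change equals 1 mV.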

[4] = tested on: [125I]C-INSL7 binding sites, rat brain membranes; assay: [125I]C-INSL7 binding to rat brain membranes; details: for inhibition of [125I]C-INSL7 binding: 1 to 1000 nM unlabeled peptide, ~0.3 nM [125I]C-INSL7, three independent experiments
[5] = tested on: C-INSL7 antiserum (rabbit polyclonal); assay: Pre-absorption of C-INSL7 antiserum, immunohistochemistry of rat pons sections; details: 1 μg/ml overnight
[6] = tested on: C-INSL7 antiserum (rabbit polyclonal); details: ELISA; ref Phoenix Pharmaceuticals, Inc.; cited from earlier work
GPCR135 [7] = details: cells over-expressing GPCR135; ref Liu et al., 2003 a, b; cited from earlier work
GPCR145 = details: cells over-expressing GPCR145 (so in the source); ref Liu et al., 2003 a, b; cited from earlier work
GPCR135 (Homo sapiens) = GPCR135 (Homo sapiens) (UniProt Q9NSD7); assay: radioligand binding; details: cited from earlier work
UniProt Q9NSD7, sequence (Q9NSD7 whole entry): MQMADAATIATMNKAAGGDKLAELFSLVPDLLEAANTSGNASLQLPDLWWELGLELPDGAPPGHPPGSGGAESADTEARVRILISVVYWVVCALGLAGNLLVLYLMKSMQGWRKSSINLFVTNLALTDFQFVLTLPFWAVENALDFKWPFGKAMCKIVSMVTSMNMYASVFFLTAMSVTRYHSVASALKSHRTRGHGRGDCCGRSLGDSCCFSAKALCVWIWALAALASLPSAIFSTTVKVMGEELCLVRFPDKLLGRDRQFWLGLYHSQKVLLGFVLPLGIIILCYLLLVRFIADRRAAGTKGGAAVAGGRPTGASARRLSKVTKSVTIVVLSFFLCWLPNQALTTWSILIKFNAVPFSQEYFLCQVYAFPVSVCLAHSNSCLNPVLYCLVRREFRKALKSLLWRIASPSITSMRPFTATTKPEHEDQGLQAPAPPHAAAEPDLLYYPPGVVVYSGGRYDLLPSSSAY

GPCR142 (Homo sapiens) = GPCR142 (Homo sapiens) (UniProt Q8TDU9); assay: radioligand binding; details: cited from earlier work
UniProt Q8TDU9, sequence (Q8TDU9 whole entry): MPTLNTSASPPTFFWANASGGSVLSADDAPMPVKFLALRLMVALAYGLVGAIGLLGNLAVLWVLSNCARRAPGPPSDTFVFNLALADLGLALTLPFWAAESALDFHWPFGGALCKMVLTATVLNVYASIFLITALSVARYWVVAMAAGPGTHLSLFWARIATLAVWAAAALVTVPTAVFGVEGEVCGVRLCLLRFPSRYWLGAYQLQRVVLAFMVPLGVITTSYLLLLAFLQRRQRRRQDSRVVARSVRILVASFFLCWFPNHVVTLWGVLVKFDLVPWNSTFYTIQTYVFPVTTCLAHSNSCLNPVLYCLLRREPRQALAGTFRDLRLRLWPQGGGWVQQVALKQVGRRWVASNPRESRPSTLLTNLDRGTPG

GPCR135 [8] = details: printed GPR135; ref Liu et al., 2003a, b; cited from earlier work
GPCR142 = details: printed GPR142; ref Liu et al., 2003a, b; cited from earlier work

relaxin 3, sequence (Q8WXF3 119-142): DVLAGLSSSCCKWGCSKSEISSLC

Substance: ryanodine [reference compound]
effect of ryanodine pretreatment on C-INSL7-induced [Ca2+]i oscillations ([1]; ryanodine 5 μM, 15 min, C-INSL7 100 nM): abolishing the [Ca^2+]i oscillations

Substance: C-peptide of human preproinsulin-like peptide 7 [C-INSL7]
amplitude of the first spike of [Ca2+]i oscillations ([1]; 10 nM, HBSS, fura-2, n = 6): 137 ± 2.6 nM
stable (sustained) [Ca2+]i elevation ([1]; 10 nM, HBSS, fura-2, n = 6): 118 ± 2.4 nM
neurons responding with fast and sustained increase in [Ca2+]i ([1]; 100 nM, HBSS, 36 of 276): 13%
neurons responding with fast calcium transient followed by oscillations ([1]; 100 nM, HBSS): 4%
mean amplitude of the first spike, fast calcium transient followed by oscillations ([1]; 100 nM, HBSS, fura-2): 763 ± 4.2 nM
mean amplitude of fast and sustained increase in [Ca2+]i ([1]; 100 nM, HBSS, fura-2, n=36/276): 405 ± 3.1 nM
amplitude of the first spike of [Ca2+]i oscillations ([1]; 1,000 nM, HBSS, fura-2, n = 7): 1051 ± 9.8 nM
mean amplitude of fast and sustained increase in [Ca2+]i ([1]; 1,000 nM, HBSS, fura-2, n = 8): 731 ± 4.7 nM
concentration dependence of calcium oscillations ([1]; 10, 100 and 1000 nM, HBSS): also in a concentration-dependent manner
concentration dependence of fast and sustained increase in [Ca2+]i ([1]; 10, 100 and 1000 nM, HBSS): in a concentration-dependent manner
Δ[Ca2+]i, fast and sustained rise, after ryanodine pretreatment ([1]; C-INSL7 100 nM, ryanodine 5 μM, 15 min pretreatment, n = 7): 391 ± 3.6 nM
mean amplitude of the first spike of [Ca2+]i oscillations, Ca2+-free ([2]; 100 nM): 497 ± 3.6 nM
rapid and transitory increase in [Ca2+]i (single spike, no plateau), Ca2+-free ([2]; 100 nM): 231 ± 2.6 nM
cells responding with calcium oscillations, Ca2+-free ([2]; 100 nM, Ca2+-free saline, 7 cells): 5%
cells responding with single Ca2+ spike, Ca2+-free ([2]; 100 nM, Ca2+-free saline, 15 cells): 11%
fraction of neurons depolarized (n responding/tested) [3]: 7/153
fraction of neurons hyperpolarized (n responding/tested) [3]: 15/153
mean amplitude of membrane depolarization [3]: 11 ± 1.6 mV
mean amplitude of membrane hyperpolarization [3]: 7 ± 1.3 mV
inhibition of [125I]C-INSL7 binding [4]: in a dose-dependent manner
Bmax ([4]; homologous competition, ~0.3 nM [125I]C-INSL7, pH 7.4, room temperature, 1 hr, nonspecific: 1 μM C-INSL7, n=3): 45.4 ± 20.5 fmol/mg protein
Kd ([4]; homologous competition, ~0.3 nM [125I]C-INSL7, ~0.5 mg membranes, pH 7.4, room temperature, 1 hr, nonspecific: 1 μM C-INSL7, n=3): 17.7 ± 8.2 nM
concentration of maximum inhibition of [125I]C-INSL7 binding ([4]; unlabeled peptide 1 to 1000 nM): 500 nM
immunoreactivity after pre-absorption of C-INSL7 antiserum with peptide [5]: immunoreactivity was not detected
cross-reactivity with C-INSL7 antiserum [6]: 100%

Substance: Recombinant human relaxin 3: Recombinant human relaxin 3
GTPγS binding (GPCR135 [7]): potently stimulated
cAMP formation (GPCR135 [7]): inhibited
GTPγS binding (GPCR145): potently stimulated
cAMP formation (GPCR145): inhibited

Substance: relaxin 3 (from UniProt Q8WXF3)
Kd (GPCR135 (Homo sapiens)): 0.31 nM
Kd (GPCR142 (Homo sapiens)): 1.9 nM

inhibition of [125I]C-INSL7 binding [4]: did not inhibit
Substance: insulin-like peptide 7 [INSL7, reference compound]
neurons responding with fast calcium transient followed by oscillations ([1]; 100 nM, HBSS): 5%
mean amplitude of the first spike, fast calcium transient followed by oscillations ([1]; 100 nM, HBSS, fura-2): 1268 ± 39 nM
mean increase of [Ca2+]i, fast, transitory ([1]; 100 nM, HBSS, fura-2, n=27/158): 817 ± 6.3 nM
neurons responding with fast, transitory increase of [Ca2+]i ([1]; 100 nM, HBSS, n=27/158): 17%
mean amplitude of the first spike of [Ca2+]i oscillations, Ca2+-free ([2]; 100 nM): 583 ± 7.4 nM
rapid and transitory increase in [Ca2+]i (single spike, no plateau), Ca2+-free ([2]; 100 nM): 307 ± 4.2 nM
fraction of neurons with [Ca2+]i oscillations, Ca2+-free (n responding/tested) ([2]; 100 nM, Ca2+-free medium): 5/76
effect of Ca2+-free solution on calcium spike ([2]; type 1 response, Ca2+-free vs normal solution): not significantly altered in a Ca^2+-free solution
mean amplitude of membrane depolarization [3]: 9 ± 2.6 mV
mean amplitude of membrane hyperpolarization [3]: 5 ± 1.8 mV
binding affinity (GPCR135 [8]): high affinity
binding affinity (GPCR142): high affinity
